Calls of active or inactive are those of the source. The rule behind the calls is not given here.
How the values were obtained:
[1] = molecular target: T1, A-type voltage-gated potassium channel KCND2 (Homo sapiens) (UniProt Q9NZV8); assay: Inhibition of Kv4.2 channel inactivation expressed in xenopus oocytes at 30 uM by voltage clamp assay; assay type: cell-based; details: Oocyte
T1 sequence (whole entry): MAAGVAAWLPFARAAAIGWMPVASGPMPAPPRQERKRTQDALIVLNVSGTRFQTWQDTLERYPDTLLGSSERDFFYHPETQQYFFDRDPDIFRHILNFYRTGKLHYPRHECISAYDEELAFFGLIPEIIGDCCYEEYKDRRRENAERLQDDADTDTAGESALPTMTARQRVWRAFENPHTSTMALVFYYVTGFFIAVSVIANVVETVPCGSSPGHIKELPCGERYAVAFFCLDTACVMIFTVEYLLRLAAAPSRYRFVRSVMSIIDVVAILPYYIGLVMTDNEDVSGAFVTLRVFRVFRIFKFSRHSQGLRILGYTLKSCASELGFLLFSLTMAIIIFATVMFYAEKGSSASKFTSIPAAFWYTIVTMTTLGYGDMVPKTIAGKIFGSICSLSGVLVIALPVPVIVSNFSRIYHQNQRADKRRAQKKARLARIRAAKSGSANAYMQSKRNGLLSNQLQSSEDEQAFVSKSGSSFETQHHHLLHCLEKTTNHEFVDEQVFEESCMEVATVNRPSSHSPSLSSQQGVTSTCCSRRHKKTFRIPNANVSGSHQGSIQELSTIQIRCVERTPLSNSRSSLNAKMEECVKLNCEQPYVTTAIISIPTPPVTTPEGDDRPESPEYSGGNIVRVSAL

[2] = molecular target: T2, Voltage-gated potassium channel subfamily A member 1/beta-1 (Homo sapiens, UniProt Q09470+Q14722); assay: Inhibition of Kv1.1/Kvbeta1 N terminal chimera channel inactivation expressed in xenopus oocytes by voltage clamp assay; assay type: cell-based, Oocyte
Summary of the method: (§1)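 Stage V–VI Xenopus oocytes injected with ~0.5–5 ng mRNA and kept 1–4 days in ND-96 (pH 7.6). Either Kv1.1 plus Kvβ1 RNA at 1:160, or a chimera (Kvβ1 residues 1–70 fused through a Ser to Kv1.1 N-terminus). Two-electrode clamp in perfused ND-96 with 3 M KCl electrodes. Held at −80 mV, stepped 200 ms to +50 mV. Disinactivation = 100·Iss/Ipeak, ≥3 experiments, mean ± SEM. EC50 from logistic fit.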

[3] = molecular target: T3, Potassium voltage-gated channel subfamily A member 1 (Homo sapiens, UniProt Q09470); assay: Inhibition of Kvbeta-1-mediated inactivation of Kv1.1 channel expressed in xenopus oocytes by voltage clamp assay; assay type: cell-based, Oocyte; summary of the method: as §1
[4] = molecular target: T4, Potassium voltage-gated channel subfamily A member 4 (Homo sapiens, UniProt P22459); assay: Inhibition of Kv1.4 channel inactivation expressed in xenopus oocytes by voltage clamp assay; assay type: cell-based, Oocyte
Summary of the method: (§2)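 Kv1.4 expressed in stage V–VI Xenopus oocytes and recorded 1–4 days after injection. Two-electrode voltage clamp in perfused ND-96 (pH 7.6), held at −80 mV with 200 ms steps to +50 mV. Compound up to 50 µM, current followed 2–8 min after application. Disinactivation = 100·Iss/Ipeak, three experiments.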

[5] = molecular target: T3, Potassium voltage-gated channel subfamily A member 1; assay: Inhibition of Kvbeta-1-mediated inactivation of Kv1.1 channel expressed in xenopus oocytes at 50 uM by voltage clamp assay; assay type: cell-based; design: scale not given: the % may be the effect or the level left; details: Oocyte; summary of the method: as §1
[6] = molecular target: T2, Voltage-gated potassium channel subfamily A member 1/beta-1; assay: Inhibition of Kv1.1/Kvbeta1 N terminal chimera channel inactivation expressed in xenopus oocytes at 50 uM by voltage clamp assay; assay type: cell-based; design: scale not given: the % may be the effect or the level left; details: Oocyte; summary of the method: as §1
[7] = molecular target: T4, Potassium voltage-gated channel subfamily A member 4; assay: Inhibition of Kv1.4 channel inactivation expressed in xenopus oocytes at 50 uM by voltage clamp assay; assay type: cell-based; design: scale not given: the % may be the effect or the level left; details: Oocyte; summary of the method: as §2
[8] = molecular target: T3, Potassium voltage-gated channel subfamily A member 1; assay: Inhibition of Kvbeta-1-mediated inactivation of Kv1.1 channel expressed in xenopus oocytes at 150 uM by voltage clamp assay; assay type: cell-based; design: scale not given: the % may be the effect or the level left; details: Oocyte
Mus musculus [9] = assay: Anticonvulsant activity in ip dosed CF1 mouse assessed as inhibition of pentylenetetrazole-induced seizure; assay type: functional
Summary of the method: (§3)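 Male CF-1 mice, 20–25 g, free access to food and water. Compound in 2% Tween 80/1% methylcellulose/saline given ip 30 min before PTZ 85 mg/kg sc. Mice observed 30 min in individual chambers. Groups of eight scored for presence or absence of clonic seizure (forelimb and hindlimb paddling with loss of righting). ED50 in mg/kg, or number of mice seizing out of eight.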

[10] = molecular target: T3, Potassium voltage-gated channel subfamily A member 1; assay: Inhibition of Kv-beta-1 mediated inactivation of Kv1.1 channel assessed as intracellular calcium accumulation in Tsa201 cells at 50 uM by FLIPR assay; assay type: cell-based
Summary of the method: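 Tsa201 cells plated at 50,000/well and used the following day. Loaded with 3 µM Fluo-4 AM in HBSS with 2.5 mM probenecid, 60 min at 37 °C, then washed into calcium-free HBSS. Baseline read 5 s, compound added at final 50 µM (A23187 reference at 10 µM), fluorescence followed 3 min. Signal normalized to background. BAPTA-AM 10 µM counter-check for autofluorescence.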

Mus musculus [11] = assay: Anticonvulsant activity in CF1 mouse assessed as inhibition of pentylenetetrazole-induced seizure at 100 mg/kg, ip; assay type: functional, organism-based; design: dose 100 mg/kg; summary of the method: as §3
[12] = molecular target: T3, Potassium voltage-gated channel subfamily A member 1; assay: Inhibition of Kv-beta-1 mediated inactivation of Kv1.1 channel assessed as intracellular calcium accumulation in Tsa201 cells at 50 uM by FLIPR assay
[13] = molecular target: T3, Potassium voltage-gated channel subfamily A member 1; assay: Inhibition of Kvbeta-1-mediated inactivation of Kv1.1 channel expressed in xenopus oocytes at 200 uM by voltage clamp assay; assay type: cell-based; design: scale not given: the % may be the effect or the level left; details: Oocyte

T3 sequence (Q09470 whole entry): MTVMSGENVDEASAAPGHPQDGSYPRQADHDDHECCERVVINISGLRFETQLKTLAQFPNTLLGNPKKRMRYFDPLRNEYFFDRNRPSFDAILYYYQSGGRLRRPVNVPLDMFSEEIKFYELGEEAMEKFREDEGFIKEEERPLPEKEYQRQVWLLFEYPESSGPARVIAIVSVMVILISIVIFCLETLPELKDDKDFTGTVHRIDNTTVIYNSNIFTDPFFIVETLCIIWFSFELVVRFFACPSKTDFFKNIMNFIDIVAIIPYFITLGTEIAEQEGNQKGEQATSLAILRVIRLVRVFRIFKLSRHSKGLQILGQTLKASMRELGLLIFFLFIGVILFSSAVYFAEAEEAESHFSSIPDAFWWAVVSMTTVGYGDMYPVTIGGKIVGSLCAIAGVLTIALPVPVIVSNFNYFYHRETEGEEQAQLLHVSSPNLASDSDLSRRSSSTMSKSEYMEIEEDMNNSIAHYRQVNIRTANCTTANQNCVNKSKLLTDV
T4 sequence (P22459 whole entry, the tested form may be a part): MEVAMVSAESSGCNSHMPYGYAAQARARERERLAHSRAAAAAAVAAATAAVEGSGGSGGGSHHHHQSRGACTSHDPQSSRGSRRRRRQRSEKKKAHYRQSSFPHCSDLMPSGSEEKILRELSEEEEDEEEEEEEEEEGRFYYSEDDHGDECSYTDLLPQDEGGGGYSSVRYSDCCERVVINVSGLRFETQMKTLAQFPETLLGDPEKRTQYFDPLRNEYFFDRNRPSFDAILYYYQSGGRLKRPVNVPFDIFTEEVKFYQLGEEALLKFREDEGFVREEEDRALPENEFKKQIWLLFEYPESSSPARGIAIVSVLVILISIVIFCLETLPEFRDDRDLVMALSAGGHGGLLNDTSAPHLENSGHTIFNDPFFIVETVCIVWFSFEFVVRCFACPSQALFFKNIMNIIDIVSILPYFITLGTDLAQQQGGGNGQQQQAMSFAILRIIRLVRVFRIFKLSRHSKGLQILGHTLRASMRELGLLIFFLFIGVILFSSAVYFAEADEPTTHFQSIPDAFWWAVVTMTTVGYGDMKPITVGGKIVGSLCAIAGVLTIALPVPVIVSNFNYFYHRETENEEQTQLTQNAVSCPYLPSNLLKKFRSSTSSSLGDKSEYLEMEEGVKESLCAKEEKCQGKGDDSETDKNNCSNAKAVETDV
T2 sequence (Q09470 whole entry, the tested form may be a part): as the sequence (Q09470 whole entry) above
T2 sequence (Q14722 whole entry, the tested form may be a part): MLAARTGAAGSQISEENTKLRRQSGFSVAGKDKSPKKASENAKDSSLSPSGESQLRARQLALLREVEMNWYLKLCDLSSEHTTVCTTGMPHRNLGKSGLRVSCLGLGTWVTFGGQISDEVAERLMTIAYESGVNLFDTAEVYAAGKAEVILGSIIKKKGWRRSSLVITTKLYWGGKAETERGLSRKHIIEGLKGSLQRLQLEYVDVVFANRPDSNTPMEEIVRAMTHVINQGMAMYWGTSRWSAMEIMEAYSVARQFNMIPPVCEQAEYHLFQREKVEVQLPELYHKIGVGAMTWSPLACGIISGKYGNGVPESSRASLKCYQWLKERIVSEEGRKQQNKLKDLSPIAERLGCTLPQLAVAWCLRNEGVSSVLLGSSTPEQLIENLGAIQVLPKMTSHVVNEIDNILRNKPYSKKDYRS

Structure (SMILES) | Activity [1] | Activity [5] [%] | ED50 (Mus musculus [9]) [mg/kg] | other results
O=[N+]([O-])C1(Br)COC(c2ccccc2)OC1 (stereo not drawn) | inactive | – | – | EC50 [2]: 8.9 µM; EC50 [3]: 7.1 µM; EC50 [4]: 1.3 µM
CC1(c2ccccc2)NC(=O)N(C(=O)/C=C/c2ccc(F)cc2)C1=O (stereo not drawn) | inactive | 52.5 | – | Activity [6]: 34%
CC1(C)CC(=O)C(C(=O)Nc2ccc(Cl)cc2C(F)(F)F)C(=O)C1 | inactive | – | 66 | Activity [7]: 5%; Activity [8]: 45%
CC1(C)OCC(Br)([N+](=O)[O-])CO1 | inactive | – | 139 | EC50 [2]: 16.7 µM; EC50 [3]: 4.3 µM; EC50 [4]: 2.3 µM
O=C(Nc1ccc([N+](=O)[O-])cc1)C1C(=O)C2=C(CCCC2)C1=O | inactive | 96.3 | – | Activity [10]: Active; Activity (Mus musculus [11]): inactive; Activity [12]: Active
CC1(C)CC(=O)C(C(=O)Nc2cccc(C(F)(F)F)c2)C(=O)C1 | inactive | 18.5 | 32 | Activity [13]: 40%
C[C@@]1(c2ccccc2)NC(=O)N(C(=O)C2=Cc3cc(Cl)ccc3OC2)C1=O | inactive | 18.8 | – | Activity [6]: 37%

From ChEMBL document CHEMBL1143977, “Disruption of Kv1.1 N-type inactivation by novel small molecule inhibitors (disinactivators)” (Bioorg Med Chem, 2008)
